# Assay results: ChEMBL document CHEMBL4706730, “A Set of Highly Sensitive Sirtuin Fluorescence Probes for Screening Small-Molecular Sirtuin Defatty-Acylase Inhibitors” (ACS Med Chem Lett, 2021)
# Activity calls are given as the source filed them. No cut-off for these calls is given here. Numbered stars: 1 amine (or outer) side, 2 acyl side, 3 side chain; on linkers, the order of the positions; unused ones are H or OH. Square brackets hold non-standard residues; d marks the D form. Peptide text beside a SMILES is read from it. * marks the point of attachment. Lys(thiomyristoyl) = CCCCCCCCCCCCCC(=S)NCCCC[C@H](N)C(=O)O; X1 = O=C(O)c1cc(NC(=S)*)ccc1-c1c2ccc(=O)cc-2oc2cc(O)ccc12; X2 = CN(CCC(=O)*)c1ccc(/N=N/c2ccc([N+](=O)[O-])cc2)cc1; Achc(trans-4) = O=C([C@H]1CC[C@H](N[*:1])CC1)[*:2]; X3 = CN(C)c1ccc(/N=N/c2ccc(CCC(=O)*)cc2)cc1; X5 = O=C(Cc1ccc(/N=N/c2ccc(O)cc2)cc1)*
# Key:
# [1] = target: T1, NAD-dependent protein deacetylase sirtuin-2 (Homo sapiens) (UniProt Q8IXJ6); assay: (§1) Inhibition of 5-(3-((1r,4r)-4-((5S,8S,11S,14S,17S,20S,29S)-11-((1H-imidazol-4-yl)methyl)-1,33-diamino-5-carbamoyl-17-(4-(4-(4-((4-(dimethylamino)phenyl)diazenyl)phenyl)butanamido)butyl)-8,14-bis(3-guanidinopropyl)-20-methyl-7,10,13,16,19,22,25,28-octaoxo-6,9,12,15,18,21,24,27-octaazatritriacontan-29-ylcarbamoyl)cyclohexyl)thioureido)-2-(6-hydroxy-3-oxo-3H-xanthen-9-yl)benzoic acid binding to SIRT2 (unknown origin) at 10 uM measured after 2 hrs in presence of NAD+ by fluorometric method relative to control
# T1 sequence (whole entry): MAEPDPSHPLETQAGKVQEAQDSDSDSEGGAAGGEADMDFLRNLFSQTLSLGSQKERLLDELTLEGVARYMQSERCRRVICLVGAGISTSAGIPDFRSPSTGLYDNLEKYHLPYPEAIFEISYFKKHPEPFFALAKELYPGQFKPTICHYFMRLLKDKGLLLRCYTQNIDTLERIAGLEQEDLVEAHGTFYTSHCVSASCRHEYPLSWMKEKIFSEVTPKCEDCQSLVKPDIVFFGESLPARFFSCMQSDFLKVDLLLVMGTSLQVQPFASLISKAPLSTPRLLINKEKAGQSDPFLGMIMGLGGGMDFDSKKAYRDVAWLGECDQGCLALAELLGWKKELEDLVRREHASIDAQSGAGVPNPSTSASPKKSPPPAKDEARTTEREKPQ
# Outline: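 In the primary library screen, 384-well plates held SIRT2 with the Dabcyl-BH/H4K16 one-step FRET probe. Each compound was tested at 10 μM with 0.5% DMSO, and inhibition was taken from the fluorescence signal.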
# [2] = target: T2, NAD-dependent protein deacetylase sirtuin-1 (Homo sapiens) (UniProt Q96EB6); assay: Binding affinity to SIRT1 (unknown origin) assessed as increase in fluorescence intensity at 2.5 uM measured at 5 mins interval for 1 hr in presence of NAD+ by fluorometric method relative to control
# T2 sequence (whole entry): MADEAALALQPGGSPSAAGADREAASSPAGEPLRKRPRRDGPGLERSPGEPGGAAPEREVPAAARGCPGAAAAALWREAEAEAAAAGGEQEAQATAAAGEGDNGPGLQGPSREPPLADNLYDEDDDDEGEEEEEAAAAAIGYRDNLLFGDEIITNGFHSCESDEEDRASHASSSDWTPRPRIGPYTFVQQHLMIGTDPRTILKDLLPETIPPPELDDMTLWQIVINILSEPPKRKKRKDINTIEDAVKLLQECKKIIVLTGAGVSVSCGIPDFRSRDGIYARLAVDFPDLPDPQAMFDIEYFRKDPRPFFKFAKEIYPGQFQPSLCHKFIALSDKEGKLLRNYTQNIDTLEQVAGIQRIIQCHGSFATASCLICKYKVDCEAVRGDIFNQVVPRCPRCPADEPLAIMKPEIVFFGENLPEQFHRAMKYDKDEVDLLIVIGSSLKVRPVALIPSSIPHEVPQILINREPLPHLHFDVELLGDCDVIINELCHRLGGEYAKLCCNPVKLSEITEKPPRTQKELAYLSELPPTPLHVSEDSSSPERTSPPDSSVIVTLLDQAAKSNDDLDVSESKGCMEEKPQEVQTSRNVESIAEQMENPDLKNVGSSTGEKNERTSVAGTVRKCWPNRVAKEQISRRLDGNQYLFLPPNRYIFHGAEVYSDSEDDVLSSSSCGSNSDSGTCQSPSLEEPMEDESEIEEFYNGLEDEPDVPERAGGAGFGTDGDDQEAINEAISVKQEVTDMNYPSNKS
# Outline: (§2)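 Each FITC/quencher FRET peptide probe was incubated with recombinant SIRT1–7 in 96-well half-area plates at 37 °C for 1 h. The fluorescence increase is reported as a fold change, SIRT(+) signal over SIRT(−) signal, after 1 h.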
# [3] = target: T1, NAD-dependent protein deacetylase sirtuin-2 (Homo sapiens); assay: Binding affinity to SIRT2 (unknown origin) assessed as increase in fluorescence intensity at 2.5 uM measured at 5 mins interval for 1 hr in presence of NAD+ by fluorometric method relative to control; outline: as §2
# [4] = target: T1, NAD-dependent protein deacetylase sirtuin-2 (Homo sapiens); assay: Binding affinity to SIRT2 (unknown origin) assessed as increase in fluorescence intensity measured at 5 mins interval for 1 hr in presence of NAD+ by fluorometric method
# [5] = target: T3, NAD-dependent protein deacetylase sirtuin-7 (Homo sapiens) (UniProt Q9NRC8); assay: Binding affinity to SIRT7 (unknown origin) assessed as increase in fluorescence intensity at 2.5 uM measured at 5 mins interval for 1 hr in presence of NAD+ by fluorometric method relative to control; outline: as §2
# T3 sequence (whole entry): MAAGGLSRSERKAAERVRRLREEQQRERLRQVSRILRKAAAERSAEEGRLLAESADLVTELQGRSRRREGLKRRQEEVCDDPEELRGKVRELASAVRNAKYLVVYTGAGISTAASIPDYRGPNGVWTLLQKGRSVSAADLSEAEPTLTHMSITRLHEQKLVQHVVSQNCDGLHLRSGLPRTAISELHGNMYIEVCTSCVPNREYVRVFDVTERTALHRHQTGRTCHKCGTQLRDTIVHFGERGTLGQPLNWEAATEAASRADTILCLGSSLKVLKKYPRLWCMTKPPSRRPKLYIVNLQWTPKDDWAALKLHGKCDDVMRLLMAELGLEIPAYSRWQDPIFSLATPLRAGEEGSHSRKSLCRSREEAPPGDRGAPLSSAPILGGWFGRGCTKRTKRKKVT
# [6] = target: NAD-dependent protein deacylase sirtuin-5, mitochondrial (Homo sapiens) (UniProt Q9NXA8); assay: Binding affinity to SIRT5 (unknown origin) assessed as increase in fluorescence intensity at 2.5 uM measured at 5 mins interval for 1 hr in presence of NAD+ by fluorometric method relative to control; outline: as §2
# NAD-dependent protein deacylase sirtuin-5, mitochondrial (Homo sapiens), sequence (Q9NXA8 37-310 limits assumed): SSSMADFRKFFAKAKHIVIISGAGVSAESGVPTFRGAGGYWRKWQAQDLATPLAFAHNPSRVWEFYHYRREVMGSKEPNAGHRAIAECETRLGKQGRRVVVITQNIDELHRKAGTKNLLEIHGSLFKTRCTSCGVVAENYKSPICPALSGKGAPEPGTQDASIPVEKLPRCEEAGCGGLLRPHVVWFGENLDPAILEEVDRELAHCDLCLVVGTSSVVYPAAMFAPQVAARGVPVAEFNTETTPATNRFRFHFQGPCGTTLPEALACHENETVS
# [7] = target: NAD-dependent protein deacylase sirtuin-6 (Homo sapiens) (UniProt Q8N6T7); assay: Binding affinity to SIRT6 (unknown origin) assessed as increase in fluorescence intensity at 2.5 uM measured at 5 mins interval for 1 hr in presence of NAD+ by fluorometric method relative to control; outline: as §2
# Target sequence in this assay (Q8N6T7 whole entry): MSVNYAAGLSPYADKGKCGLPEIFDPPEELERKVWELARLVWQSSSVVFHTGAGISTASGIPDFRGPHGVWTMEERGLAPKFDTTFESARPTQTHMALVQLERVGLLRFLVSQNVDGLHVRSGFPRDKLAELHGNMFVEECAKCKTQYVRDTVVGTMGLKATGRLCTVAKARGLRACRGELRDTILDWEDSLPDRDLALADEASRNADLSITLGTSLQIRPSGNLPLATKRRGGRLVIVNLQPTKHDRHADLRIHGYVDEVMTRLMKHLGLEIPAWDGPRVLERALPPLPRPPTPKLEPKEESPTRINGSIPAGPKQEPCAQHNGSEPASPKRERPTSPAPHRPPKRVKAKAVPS
# [8] = target: T4, NAD-dependent protein lipoamidase sirtuin-4, mitochondrial (Homo sapiens) (UniProt Q9Y6E7); assay: Binding affinity to SIRT4 (unknown origin) assessed as increase in fluorescence intensity at 2.5 uM measured at 5 mins interval for 1 hr in presence of NAD+ by fluorometric method relative to control; outline: as §2
# T4 sequence (whole entry): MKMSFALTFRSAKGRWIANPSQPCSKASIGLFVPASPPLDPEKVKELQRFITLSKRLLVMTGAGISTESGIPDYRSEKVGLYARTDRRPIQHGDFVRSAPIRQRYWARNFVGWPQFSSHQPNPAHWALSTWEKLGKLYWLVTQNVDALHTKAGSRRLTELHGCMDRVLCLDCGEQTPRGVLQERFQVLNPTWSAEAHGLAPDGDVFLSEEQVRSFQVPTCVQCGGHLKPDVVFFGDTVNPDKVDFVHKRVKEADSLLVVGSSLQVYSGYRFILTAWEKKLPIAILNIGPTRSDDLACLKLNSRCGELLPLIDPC
# [9] = target: T1, NAD-dependent protein deacetylase sirtuin-2 (Homo sapiens); assay: Binding affinity to SIRT2 (unknown origin) assessed as increase in fluorescence intensity at 2.92 to 8.75 nM measured at 5 mins interval for 4 hrs in presence of NAD+ by fluorometric method; conditions: dose 2.92-8.75 nM
# [10] = target: T5, NAD-dependent protein deacetylase sirtuin-2 (Homo sapiens, UniProt Q8IXJ6); assay: as §1, with “origin)” for “origin) at 10 uM”, “method” for “method relative to control”
# T5 sequence (Q8IXJ6 whole entry): T1 sequence (whole entry)
# Outline: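 The second screen used the same SIRT2 one-step FRET probe conditions, validated at 2.92 nM SIRT2. Compounds were tested over a range of concentrations to check dose-dependency, and the IC50 was derived from the dose–response curve.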
# [11] = target: T6, NAD-dependent protein deacetylase sirtuin-3, mitochondrial (Homo sapiens) (UniProt Q9NTG7); assay: Binding affinity to SIRT3 (unknown origin) assessed as increase in fluorescence intensity at 2.5 uM measured at 5 mins interval for 1 hr in presence of NAD+ by fluorometric method relative to control; outline: as §2
# T6 sequence (whole entry): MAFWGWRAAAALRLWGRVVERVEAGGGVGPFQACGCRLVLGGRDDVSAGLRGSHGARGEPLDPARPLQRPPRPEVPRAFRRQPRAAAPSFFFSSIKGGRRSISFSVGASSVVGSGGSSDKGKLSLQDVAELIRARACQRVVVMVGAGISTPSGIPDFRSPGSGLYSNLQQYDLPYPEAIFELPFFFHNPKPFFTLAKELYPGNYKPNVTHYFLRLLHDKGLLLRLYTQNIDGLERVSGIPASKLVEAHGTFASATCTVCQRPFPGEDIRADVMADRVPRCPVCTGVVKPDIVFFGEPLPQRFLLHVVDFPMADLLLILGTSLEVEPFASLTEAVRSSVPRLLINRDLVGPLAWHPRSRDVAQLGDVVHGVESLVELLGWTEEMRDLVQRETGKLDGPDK
# [12] = target: NAD-dependent protein deacylase sirtuin-6 (Homo sapiens) (UniProt Q8N6T7); assay: Inhibition of 5-[[(1r,4r)-4-[[(1S)-4-amino-1-[[(1S,2R)-1-[[(1S)-2-[[(1S)-1-[[(1S)-1-[[(1S)-2-[[(1S,2R)-1-[[2-(carboxymethylamino)-2-oxoethyl]carbamoyl]-2-hydroxypropyl]amino]-1-(hydroxymethyl)-2-oxoethyl]carbamoyl]-5-[3-[N-methyl-4-[(4-nitrophenyl)azo]anilino]propanoylamino]pentyl]carbamoyl]-4-guanidinobutyl]amino]-1-methyl-2-oxoethyl]carbamoyl]-2-hydroxypropyl]carbamoyl]-4-oxobutyl]carbamoyl]cycl …
# Target sequence in this assay (Q8N6T7 whole entry, looked up): as the sequence (Q8N6T7 whole entry) above
Compound,fold change (FC) [2],fold change (FC) [3],fold change (FC) [5],fold change (FC) [6],fold change (FC) [7],fold change (FC) [8],also measured
O=C1CCCCC1C1(O)C(=O)Nc2ccccc21 (stereo unspecified),–,–,–,–,–,–,inhibition [1]: > 35%
CC[C@H](C)[C@H](NC(=O)[C@H](CCCNC(=N)N)NC(C)=O)C(=O)N[C@@H](CCCCNC(=O)Cc1ccc(/N=N/c2ccc(O)cc2)cc1)C(=O)N[C@@H](CCCNC(=N)N)C(=O)N[C@@H](Cc1ccc(O)cc1)C(N)=O (Ac-RIK(X5)RY-NH2),–,–,–,–,–,–,IC50 [10]: 7 nM
CCCCCCCCCCCCCC(=S)NCCCC[C@H](NC(=O)[C@@H](NC(=O)[C@H](CCCNC(=N)N)NC(C)=O)[C@@H](C)CC)C(=O)N[C@@H](CCCNC(=N)N)C(=O)N[C@@H](Cc1ccc(O)cc1)C(N)=O (Ac-RI[Lys(thiomyristoyl)]RY-NH2),–,–,–,–,–,–,IC50 [12]: 100 nM
C=C(C)Cn1c(NCCO)nc2c1c(=O)[nH]c(=O)n2C,–,–,–,–,–,–,inhibition [1]: > 35%

# More lines, main results first:
fold change (FC) [2],fold change (FC) [3],fold change (FC) [5],fold change (FC) [6],fold change (FC) [7],fold change (FC) [8],Compound,also measured
14.2,12,1,1.06,2.21,1.11,C[C@H](NC(=O)CNC(=O)CNC(=O)[C@H](CCCCN)NC(=O)[C@H]1CC[C@H](NC(=S)Nc2ccc(-c3c4ccc(=O)cc-4oc4cc(O)ccc34)c(C(=O)O)c2)CC1)C(=O)N[C@@H](CCCCNC(=O)CCCc1ccc(/N=N/c2ccc(N(C)C)cc2)cc1)C(=O)N[C@@H](CCCNC(=N)N)C(=O)N[C@@H](Cc1c[nH]cn1)C(=O)N[C@@H](CCCNC(=N)N)C(=O)N[C@@H](CCCCN)C(N)=O,Activity [4]: Dose-dependent effect; Activity [9]: Active
5,3.83,1.01,0.99,3.51,1.18,C[C@H](NC(=O)[C@@H]1CCCN1C(=O)[C@H](C)NC(=O)[C@H]1CC[C@H](NC(=S)Nc2ccc(-c3c4ccc(=O)cc-4oc4cc(O)ccc34)c(C(=O)O)c2)CC1)C(=O)N1CCC[C@H]1C(=O)N[C@@H](CCCCNC(=O)CCN(C)c1ccc(/N=N/c2ccc([N+](=O)[O-])cc2)cc1)C(=O)N[C@@H](CCCCN)C(=O)NCC(=O)N[C@@H](CO)C(=O)N[C@@H](CCCCN)C(N)=O (X1-[Achc(trans-4)]APAPK(X2)KGSK-NH2),fold change (FC) [11]: 12.3
4.79,1.85,1.04,1.11,1.07,1.14,CC[C@H](C)[C@H](NC(=O)[C@H](CCCNC(=N)N)NC(=O)[C@H](Cc1ccccc1)NC(=O)[C@H](CC(N)=O)NC(=O)[C@H]1CC[C@H](NC(=S)Nc2ccc(-c3c4ccc(=O)cc-4oc4cc(O)ccc34)c(C(=O)O)c2)CC1)C(=O)N[C@@H](CCCCNC(=O)CCc1ccc(/N=N/c2ccc(N(C)C)cc2)cc1)C(=O)N[C@@H](CCCNC(=N)N)C(=O)N[C@@H](Cc1ccc(O)cc1)C(=O)N[C@@H](CO)C(=O)N[C@@H](CC(N)=O)C(N)=O (X1-[Achc(trans-4)]NFRIK(X3)RYSN-NH2),fold change (FC) [11]: 1.92
